The source of these data is ChEMBL document CHEMBL2176957, “Discovery of a novel noniminosugar acid α glucosidase chaperone series” (J Med Chem, 2012).

By IC50 is commonly meant the concentration needed to halve the response being measured. A word on the Papp: it is a coefficient for how fast a substance crosses the barrier. A high value points to ready permeation. Broadly, the solubility is how much of the substance goes into solution per volume. Lower therefore signals little dissolved substance.

Converted amounts (≈) assume the structure as drawn. The source made the active and inactive calls. No cut-off for these calls is given here.

For data set [1], the target named is T1, Lysosomal acid glucosylceramidase (Homo sapiens) (UniProt P04062).
T1 sequence (whole entry): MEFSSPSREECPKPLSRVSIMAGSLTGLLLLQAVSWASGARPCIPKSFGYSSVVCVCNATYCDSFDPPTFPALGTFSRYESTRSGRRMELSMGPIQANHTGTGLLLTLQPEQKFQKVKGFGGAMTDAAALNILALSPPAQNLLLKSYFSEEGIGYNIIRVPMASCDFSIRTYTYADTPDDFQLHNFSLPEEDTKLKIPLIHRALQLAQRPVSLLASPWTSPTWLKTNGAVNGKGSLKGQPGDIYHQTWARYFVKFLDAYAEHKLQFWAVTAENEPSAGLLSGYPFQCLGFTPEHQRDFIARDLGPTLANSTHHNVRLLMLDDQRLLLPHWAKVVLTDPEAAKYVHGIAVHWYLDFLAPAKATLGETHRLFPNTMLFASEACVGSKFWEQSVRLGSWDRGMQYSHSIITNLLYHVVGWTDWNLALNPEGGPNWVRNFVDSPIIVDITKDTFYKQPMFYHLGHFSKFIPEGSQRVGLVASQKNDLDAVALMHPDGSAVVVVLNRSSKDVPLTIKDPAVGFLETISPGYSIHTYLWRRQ
The data set can be described thus: Inhibition of glucocerebrosidase.

Data set [2] deals with T2, Lysosomal alpha-glucosidase (Homo sapiens, UniProt P10253). The data set can be described thus: Increase in GAA activity in human F2845 cells incubated for 5 days followed by 18 to 40 hrs wash out by fluorescence assay relative to vehicle-treated control. The format is cell-based. The gist of the method: (§1)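 Fibroblasts seeded at 5,000 cells/well and treated 5 days, with media and compound renewed on day 3. Assayed directly or after PBS wash and 18 h or 40 h in compound-free medium. Cells were incubated 2 h at 37 °C in pH 4.0 citrate/phosphate buffer with 3 mM 4-MUG and acarbose, then stopped at pH 10. Background subtracted, normalized to vehicle (100%); triplicate, mean ±SD.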

A short description of data set [3]: Cytotoxicity in human wild type skin fibroblasts at 10 to 20 uM after 6 days by confocal laser-scanning microscopic analysis. The conditions noted are these: skin fibroblast, 144 h. The gist of the method: (§2)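 Primary wild-type dermal fibroblasts and patient-derived Pompe fibroblasts (passage 7) grown on chamber slides and exposed to compound for 5 or 6 days. Viability judged from the cultures examined by immunostaining and confocal microscopy.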

Data set [4] addresses T2, Lysosomal alpha-glucosidase. The data set can be described thus: Increase in translocation of GAA to lysosomes in human wild type skin fibroblasts at 1 to 5 uM after 5 days by confocal laser-scanning microscopic analysis. The essentials:
(§3)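 Wild-type primary dermal fibroblasts or Pompe patient fibroblasts (F3248, F0833, F2845; low passage) treated with compound for 5 or 6 days. Fixed in 3% paraformaldehyde, permeabilized with 0.1% Triton X-100, blocked, stained with mouse anti-GAA (Alexa-488) and goat anti-cathepsin D (Alexa-555), DAPI counterstain. Confocal images taken at fixed laser settings; percentage of cells with lysosomal GAA co-localization scored.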

Data set [5] has the same target. The data set can be described thus: Inhibition of wild type recombinant GAA preincubated for 5 mins measured after 45 mins using red-shifted dye by fluorescence assay. The following applies: read-out: IC50.
For data set [6] the target is unchanged. The data set can be described thus: Increase in GAA activity in human wild type skin fibroblasts incubated for 5 days followed by 18 to 40 hrs wash out by fluorescence assay relative to vehicle-treated control. The gist of the method:
as §1

The target is the same in data set [7]. The data set can be described thus: Inhibition of human recombinant GAA assessed as hydrolysis of bovine liver glycogen by Amplex red oxidase assay. The essentials: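 Recombinant human GAA hydrolysing bovine liver glycogen as the native substrate. Released glucose was detected with an Amplex Red glucose oxidase coupled reaction, read as fluorescence on a plate reader.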

Another data set deals with Liver. The data set can be described thus: Half life in mouse liver microsomes.
Data set [8] has as its target T2, Lysosomal alpha-glucosidase. The data set can be described thus: Binding affinity at wild type recombinant GAA assessed as rise in melting temperature of protein using SYPRO Orange dye by fluorescence assay. The essentials: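 Thermal shift of recombinant wild-type GAA (1 μM) with SYPRO Orange (5×) in 50 mM citrate buffer pH 5.0 with 100 mM KCl, 10 mM NaCl, 1 mM MgCl2. Six-point compound series, 0.82–200 μM final, 2% DMSO, DMSO controls. Heated 20 to 95 °C at 4.8 °C/s; fluorescence ex 498/em 580 nm; Tm calculated from the melt curve.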

Data set [9] in a line: Cytotoxicity in human wild type skin fibroblasts assessed as cell viability at 1 to 5 uM after 5 days by confocal laser-scanning microscopic analysis. The following applies: skin fibroblast, 120 h. The essentials: as §2
Data set [10] deals with T2, Lysosomal alpha-glucosidase. The data set can be described thus: Increase in GAA activity in human F2845 cells incubated for 5 days by fluorescence assay relative to vehicle-treated control. The format is cell-based. The gist of the method: as §1
Data set [11] can be described thus: Cytotoxicity in human F2845 cells assessed as cell viability at 1 to 5 uM after 5 days confocal laser-scanning microscopic analysis. The format is cell-based. The following applies: f2845, 120 h. The essentials: as §2
Data set [12] has as its target T2, Lysosomal alpha-glucosidase. The data set can be described thus: Inhibition of wild type recombinant GAA preincubated for 5 mins measured after 45 mins using blue-shifted dye by fluorescence assay. The following applies: read-out: IC50.
The test system of data set [13] is Caco-2. The data set can be described thus: Permeability from basolateral to apical side of human Caco2 cells. A general note: Caco-2 cells form a polarised layer with tight junctions and transporters.
The nature of data set [14]: Cytotoxicity in human F2845 cells at 10 to 20 uM after 6 days by confocal laser-scanning microscopic analysis. The format is cell-based. The following applies: f2845, 144 h. The essentials: as §2
A short description of data set [15]: Aqueous solubility in PBS buffer.
The target in data set [16] is T2, Lysosomal alpha-glucosidase. The data set can be described thus: Binding affinity at wild type recombinant GAA assessed as thermostabilization of protein at 50 uM incubated at 66 degC for 60 mins. The gist of the method:
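GAA incubated at 66 °C for 60 min with compound at 50 μM, compared with room-temperature incubation. Residual enzymatic activity read out and expressed as the ratio of heated to room-temperature activity; DMSO controls run in duplicate.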

Data set [17] concerns Caco-2. The data set can be described thus: Efflux ratio from basolateral to apical side to apical to basolateral side of human Caco2 cells. Format: ADME, cell-based.
The target of data set [18] is T2, Lysosomal alpha-glucosidase. The data set can be described thus: Ratio of Kd for wild type recombinant NT-495 labelled GAA to IC50 for wild type recombinant GAA (unknown origin.
Data set [19] has as its system Caco-2. The data set can be described thus: Permeability from apical to basolateral side of human Caco2 cells.
The target in data set [20] is T2, Lysosomal alpha-glucosidase. The data set can be described thus: Increase in GAA activity in human wild type skin fibroblasts incubated for 5 days by fluorescence assay relative to vehicle-treated control. The essentials: as §1
A short description of data set [21]: Inhibition of alpha-galactosidase.
For data set [22], the target named is T2, Lysosomal alpha-glucosidase. The data set can be described thus: Increase in translocation of GAA to lysosomes in human F2845 cells at 1 to 5 uM after 5 days by confocal laser-scanning microscopic analysis. Format: cell-based. The essentials:
as §3

For `CC(=O)c1ccc(N2CCN(S(=O)(=O)c3ccc4c(c3)CC(=O)N4)CC2)cc1`, the inhibition result in data set [1] and in data set [21] was “Active” throughout. For the same compound, the result in data set [2], in data set [6], in [8], in data set [10], in [16] and in data set [20] was Active. Also, the Activity result in [3] is reported as “Toxic”; in data set [9] it was “Non-toxic”; in [11], “Non-toxic”; in data set [14] it was “Toxic”. For the same compound, the result in [4] and in [22] was inactive. The values for the IC50 in data set [5] and in data set [12] were 940 nM and 750 nM, respectively. In addition, in data set [7], the INH is 330 nM. Further, the t1/2 in the data set on Liver is > 1 h. In addition, the Papp in the data set on Caco-2 [13] is 27.1 ×10⁻⁶ cm/s; in the data set with Caco-2 [19], 14.6 ×10⁻⁶ cm/s. This compound also came in with a solubility in [15] of 7.9 µM (≈ 3.16 µg/mL). The Ratio is 1.9 in the data set with Caco-2 [17] and 20 in data set [18].
